The text below walks through data of ChEMBL document CHEMBL4627404, “Design, Synthesis, and Activity Study of Water-Soluble, Rapid-Release Propofol Prodrugs” (J Med Chem, 2020).

Series [1] relates to Mus musculus. The series can be described thus: Anesthetic activity in iv dosed drug naive Kunming mouse assessed as time from end of injection to appearance of loss of righting reflex dosed at 2 times anesthetic ED50. The class given is functional. The procedure, abridged: (§1)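 Ten drug-naïve male KM mice (20-30 g) per drug received 2×ED50 by tail-vein injection. Onset is timed from end of injection to appearance of LORR. Duration is timed from LORR appearance to its recovery. Survival is recorded over the 10 mice.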

The nature of series [2]: Solubility in water measured per 100 ml. It counts as physicochemical. The following applies: buffer.
The nature of series [3]: Drug metabolism in iv dosed drug naive Kunming mouse assessed dose of propofol released from prodrugs dosed at 2 times anesthetic ED50. The class given is ADME, organism-based. The note with it: in vivo. In outline: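 Propofol delivered at 2×ED50 is calculated as (MW propofol/MW prodrug)×(2×ED50) mg/kg from the tail-vein ED50 in KM mice.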
For series [4], the system named is Mus musculus. As to the kind of experiment: Anesthetic activity in iv dosed drug naive Kunming mouse assessed as loss of righting reflex. The class given is functional. The procedure, abridged:
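Male KM mice (20-30 g), at least 20 drug-naïve animals per drug, given a tail-vein bolus over ~10 s. Anaesthesia scored as loss of righting reflex. ED50 found by the up-and-down method and analysed by Dixon–Mood to give the median effective dose with 95% CI.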

Series [5] in a line: Toxicity in iv dosed drug naive Kunming mouse assessed as mouse survival dosed at 2 times anesthetic ED50. It counts as organism-based. The note with it: in vivo. The procedure, abridged: as §1
Series [6] in a line: Toxicity in iv dosed drug naive Kunming mouse. The note with it: in vivo. It counts as organism-based. The procedure, abridged:
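Male KM mice (20-30 g), at least 20 drug-naïve animals per drug, given a tail-vein bolus over ~10 s. LD50 found by the up-and-down method.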

The nature of series [7]: Therapeutic index, ratio of LD50 for toxicity in iv dosed drug naive Kunming mouse to ED50 for anesthetic activity in iv dosed drug naive Kunming mouse assessed as loss of righting reflex. The class given is organism-based. The following applies: in vivo, read-out: Ratio LD50/ED50. The procedure, abridged: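 TI = LD50/ED50. Both values come from tail-vein bolus (~10 s) dosing of male KM mice (20-30 g, at least 20 drug-naïve per drug) by the up-and-down method. The ED50 end point is loss of righting reflex.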

A short description of series [8]: Stability in Kunming mouse plasma assessed as drug decomposition at 100 ug/ml incubated up to 120 mins by HPLC analysis. It counts as ADME, cell-free. The following applies: 2 h. The procedure, abridged:
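Mouse blood was heparinised at sampling and centrifuged at 3500×g for 5 min at 4 °C to obtain plasma. A 10 mg/ml aqueous stock was diluted 1:100 into plasma, giving a final 100 μg/ml, and shaken at 37 °C for 2 h. The read-out was the percentage of propofol released, given as mean ± SD. Water stability (30 °C, 4 h, n=3) was checked beforehand.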

Series [9] can be described thus: Stability in water at 10 mg/ml incubated for 4 hrs by HPLC analysis. The class given is physicochemical. The following applies: buffer. The procedure, abridged:
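Aqueous solutions (10 mg/ml) held at 30 °C for 4 h before the plasma hydrolysis studies, n=3.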

Series [10] can be described thus: Stability in Kunming mouse plasma assessed as drug decomposition at 100 ug/ml incubated for 2 hrs by HPLC analysis. It counts as ADME, cell-free.
Series [11] is described as follows: Solubility in water. The class given is physicochemical.
A short description of series [12]: Drug metabolism in Kunming mouse plasma assessed as propofol release at 100 ug/ml incubated up to 120 mins by HPLC analysis relative to control. It counts as ADME, cell-free. The following applies: 2 h.

Activity calls are given as the source filed them. The calls are words filed in the database; no cut-off is given here.

In the case of `CC(C)c1cccc(C(C)C)c1OC(=O)COC(=O)CN1CCCCC1.Cl`, the Time in series [1] stood at 3 s. The compound further returned a solubility in series [2] of 85.86 g. In addition, the Drug metabolism in series [3] turned out to be 22 mg/kg. For the same compound, the 50% effective dose (ED50) – broadly, the dose at which the effect has come halfway, by size or by number of responders – in series [4] is 22.3 mg/kg. Further, in series [5], the survival is 100%. Moreover, the 50% lethal dose (LD50) – broadly, the dose at which mortality reaches 50% – in series [6] was found to be 91.4 mg/kg. Also, the selectivity ratio in series [7] was 4.1.
Regarding `CC(C)c1cccc(C(C)C)c1OC(=O)COC(=O)CN.Cl`, the Time in series [1] came to 9.1 s. Moreover, in series [3], the Drug metabolism was 37.1 mg/kg. For the same compound, the ED50 in series [4] turned out to be 34.3 mg/kg. In addition, the survival in [5] was 10%. Also, the 50% lethal dose (LD50) in series [6] turned out to be 89.2 mg/kg. Moreover, the selectivity ratio in series [7] turned out to be 2.6.
Regarding `CC(C)c1cccc(C(C)C)c1OC(=O)OC(CC(=O)[O-])C(=O)[O-].[Na+].[Na+]` (stereo not given), the Stability result in series [8] and in [9] was “Stable” each time. For the same compound, in series [4], the ED50 result is “inactive”.
On to `CC(C)c1cccc(C(C)C)c1OC(=O)OC(C(=O)[O-])C(=O)[O-].[Na+].[Na+]`, for which the Stability result in [8] and in series [9] was “Stable” throughout. For the same compound, the ED50 entry in [4] was “inactive”.
Consider `CC(C)c1cccc(C(C)C)c1OC(=O)COC(=O)C1COCCN1.Cl` (stereo not given), for which, in [1], the Time worked out at 6.7 s. Further, in [3], the Drug metabolism came out at 28.1 mg/kg. In addition, the median effective dose (ED50) in series [4] was found to be 30.4 mg/kg. Besides, the survival in series [5] was 60%. For the same compound, the LD50 in series [6] turned out to be 69.6 mg/kg. In addition, the selectivity ratio in series [7] stood at 2.3.
As to `CC(C)c1cccc(C(C)C)c1OC(=O)CSCC(=O)[O-].[Na+]`, the Time in series [1] was 20.2 s. For the same compound, the Stability entry in [10] is given as “Stable”. For the same compound, the Drug metabolism in series [3] came out at 203.6 mg/kg. Also, the ED50 in series [4] was determined as 190 mg/kg. Moreover, the survival in [5] was determined as 0%. Also, the LD50 in series [6] amounted to 222 mg/kg. Also, the selectivity ratio in series [7] stood at 1.2.
With `CC(C)c1cccc(C(C)C)c1OC(=O)COC(=O)CN1CCN(C)CC1.Cl`, in [1], the Time amounted to 2.4 s. The Drug metabolism in series [3] was 34.8 mg/kg. For the same compound, in series [4], the 50% effective dose (ED50) was found to be 40.3 mg/kg. In addition, the survival in [5] came to 70%. The same compound had a median lethal dose (LD50) in series [6] of 91.6 mg/kg. In addition, the selectivity ratio in series [7] worked out at 2.3.
`CC(C)c1cccc(C(C)C)c1OC(=O)OCC(=O)[O-].[Na+]`: the Stability entry in series [9] is “Stable”. Besides, in [4], the ED50 result was “inactive”.
Consider `CC(C)c1cccc(C(C)C)c1OC(=O)COC(=O)CN(C)C.Cl`, for which the Time in [1] is 4.6 s. Besides, in series [3], the Drug metabolism turned out to be 40.1 mg/kg. In addition, in series [4], the ED50 came to 40.2 mg/kg. Also, in series [5], the survival came out at 40%. For the same compound, the LD50 in series [6] worked out at 93.8 mg/kg. For the same compound, in [7], the selectivity ratio is 2.3.
Consider `CNCC(=O)OCC(=O)Oc1c(C(C)C)cccc1C(C)C.Cl`, for which, in [1], the Time is recorded as 8 s. In series [3], the Drug metabolism stood at 30.7 mg/kg. For the same compound, the median effective dose (ED50) in series [4] stood at 29.6 mg/kg. Also, in [5], the survival is 60%. Moreover, the LD50 in series [6] is 60.8 mg/kg. Further, the selectivity ratio in series [7] was found to be 2.
Consider `CC(C)c1cccc(C(C)C)c1O` [PROPOFOL], for which, in series [1], the Time came to 1 s. This compound also had a solubility in [2] of 1.53 ×10⁻² g. In addition, in series [3], the Drug metabolism worked out at 23.4 mg/kg. In addition, the survival in [5] worked out at 100%. The same compound came in with an LD50 in series [6] of 52.2 mg/kg. The selectivity ratio in series [7] amounted to 4.5.
In the case of `CC(C)c1cccc(C(C)C)c1OC(=O)COC(=O)CC(=O)[O-].[Na+]`, the Time in [1] came out at 72.2 s. The Drug metabolism in [3] came out at 76 mg/kg. Moreover, the median effective dose (ED50) in series [4] worked out at 75.9 mg/kg. In addition, the survival in series [5] is 100%. This compound yielded an LD50 in series [6] of 244 mg/kg. In addition, the selectivity ratio in series [7] is 3.2.
As for `CC(C)c1cccc(C(C)C)c1OC(=O)CNCC(=O)O.Cl`, the solubility in series [11] was < 10 mg/mL.
With `CC(C)c1cccc(C(C)C)c1OCOP(=O)([O-])[O-].[Na+].[Na+]` [FOSPROPOFOL DISODIUM], the Time in series [1] amounted to 46.4 s. Further, in [3], the Drug metabolism is 112.7 mg/kg. Besides, the ED50 in series [4] came to 105 mg/kg. The survival in series [5] stood at 100%. The same compound showed a median lethal dose (LD50) in series [6] of 288 mg/kg. Besides, the selectivity ratio in [7] stood at 2.8.
Turning to `CC(C)c1cccc(C(C)C)c1OC(=O)OCCC(=O)[O-].[Na+]`, the Stability entry in series [9] was “Stable”. Moreover, in series [4], the ED50 entry is “inactive”.
`CC(C)c1cccc(C(C)C)c1OC(=O)COC(=O)CCC(=O)[O-].[Na+]`: the figures for the Drug metabolism result in series [12] and in [3] were “Metabolite_Detected” and 75.7 mg/kg, respectively. Moreover, in [1], the Time is 25.5 s. Further, in series [4], the ED50 is 73.1 mg/kg. For the same compound, the survival in [5] is 80%. In [6], the 50% lethal dose (LD50) was found to be 205 mg/kg. Besides, the selectivity ratio in series [7] stood at 2.8.
Turning to `CC(C)c1cccc(C(C)C)c1OC(=O)COC(C(=O)[O-])C(=O)[O-].[Na+].[Na+]`, in [10], the Stability result is recorded as “Stable”. Moreover, the ED50 result in series [4] is “inactive”.
As for `CC(C)c1cccc(C(C)C)c1OC(=O)COC(=O)CN1CCCC1.Cl`, the Time in series [1] worked out at 4 s. The compound also had a solubility in series [2] of 83.96 g. In series [3], the Drug metabolism came out at 23.4 mg/kg. Further, the median effective dose (ED50) in series [4] is 25.2 mg/kg. Further, the survival in series [5] amounted to 100%. The compound also registered a 50% lethal dose (LD50) in series [6] of 92.1 mg/kg. Besides, in [7], the selectivity ratio stood at 3.6.
As for `CC(C)c1cccc(C(C)C)c1OC(=O)COC(=O)C1CCCCN1.Cl` (stereo not given), in [1], the Time came to 10.6 s. Also, the Drug metabolism in series [3] turned out to be 19.3 mg/kg. In series [4], the median effective dose (ED50) was 20.8 mg/kg. In series [5], the survival was determined as 20%. Further, in series [6], the LD50 was 54.4 mg/kg. The selectivity ratio in series [7] was 2.6.
As to `CC(C)c1cccc(C(C)C)c1OC(=O)COCC(=O)[O-].[Na+]`, in series [1], the Time is given as 82.3 s. In series [11], the solubility was < 20 mg/mL. Also, in series [3], the Drug metabolism came to 74 mg/kg. In addition, the 50% effective dose (ED50) in [4] came out at 65.7 mg/kg. The survival in series [5] was 100%.
`CC(C)c1cccc(C(C)C)c1OC(=O)CN1CCOCC1`: the Time in [1] is recorded as 12 s. For the same compound, in [3], the Drug metabolism is 42.7 mg/kg. Moreover, in series [4], the ED50 came out at 36.6 mg/kg. The survival in [5] came out at 30%. In series [6], this compound displayed an LD50 of 75 mg/kg. The selectivity ratio in series [7] was 2.1.
Take `CC(C)c1cccc(C(C)C)c1OC(=O)COC(=O)[C@H](C)N.Cl`: in series [1], the Time is reported as 18.2 s. For the same compound, the Drug metabolism in series [3] came to 21.2 mg/kg. Further, the 50% effective dose (ED50) in series [4] turned out to be 20.5 mg/kg. In addition, the survival in series [5] amounted to 50%. This compound also showed a median lethal dose (LD50) in series [6] of 51.9 mg/kg. Moreover, the selectivity ratio in [7] is 2.5.
Regarding `CC(C)c1cccc(C(C)C)c1OC(=O)COC(=O)CN1CCOCC1.Cl`, the Drug metabolism entry was “Metabolite_Detected” in series [12] and 25.1 mg/kg in series [3]. Further, the Time in series [1] stood at 3.1 s. The same compound displayed a solubility in series [2] of 76.33 g. Moreover, the ED50 in series [4] was 28.1 mg/kg. Further, the survival in [5] was 100%. In [6], the LD50 is 132 mg/kg. Further, in series [7], the selectivity ratio turned out to be 4.7.
